In ChEMBL document CHEMBL4017537, “Discovery of a Potent and Specific M. tuberculosis Leucyl-tRNA Synthetase Inhibitor: (S)-3-(Aminomethyl)-4-chloro-7-(2-hydroxyethoxy)benzo[c][1,2]oxaborol-1(3H)-ol (GSK656)” (J Med Chem, 2017):

Assays:
[1] = AUC (0 to infinity) in CD-1 mouse at 30 mg/kg, iv after 24 hrs by LC-MS/MS analysis; assay type: ADME, organism-based; set-up: dose 30 mg/kg, route intravenous, time infinity; details: in vivo
Mus musculus [2] = test: Dose normalized AUC (0 to infinity) in CD-1 mouse at 30 mg/kg, iv after 24 hrs by LC-MS/MS analysis; assay type: ADME, organism-based; details: in vivo
Mus musculus [3] = test: Toxicity in mouse at 150 mg/kg; assay type: organism-based; details: in vivo
In short: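 Maximum single tolerated dose study: healthy mice each got one dose, and tolerability was judged across escalating dose levels.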

Mus musculus [4] = test: Toxicity in mouse at 50 mg/kg, qd; assay type: organism-based; details: in vivo
[5] = Tmax in C57BL/6 mouse at 26.1 mg/kg administered as single dose via oral gavage measured up to 24 hrs by LC-MS/MS analysis; assay type: ADME, organism-based; details: in vivo
Mus musculus [6] = test: Dose normalized AUC (0 to 24 hrs) in C57BL/6 mouse at 26.1 mg/kg administered as single dose via oral gavage by LC-MS/MS analysis; assay type: ADME, organism-based; details: in vivo
[7] = Clearance in C57BL/6 mouse at 28.5 mg/kg, iv administered as single dose measured up to 8 hrs by LC-MS/MS analysis; assay type: ADME, organism-based; details: in vivo
[8] = Oral bioavailability in C57BL/6 mouse at 26.1 mg/kg administered as single dose via gavage measured up to 24 hrs by LC-MS/MS analysis; assay type: ADME, organism-based; details: in vivo
[9] = AUC (0 to 24 hrs) in CD-1 mouse at 30 mg/kg administered via oral gavage by LC-MS/MS analysis; assay type: ADME, organism-based; set-up: dose 30 mg/kg, time < 24 hr, route oral; details: in vivo
[10] = Tmax in CD-1 mouse at 30 mg/kg administered via oral gavage after 24 hrs by LC-MS/MS analysis; assay type: ADME, organism-based; details: in vivo
[11] = Cmax in C57BL/6 mouse at 26.1 mg/kg administered as single dose via oral gavage measured up to 24 hrs by LC-MS/MS analysis; assay type: ADME, organism-based; set-up: dose 26.1 mg/kg, route oral; details: in vivo
Mus musculus [12] = test: Dose normalized AUC (0 to 24 hrs) in CD-1 mouse at 30 mg/kg administered via oral gavage by LC-MS/MS analysis; assay type: ADME, organism-based; details: in vivo
[13] = Oral bioavailability in CD-1 mouse at 30 mg/kg administered via gavage after 24 hrs by LC-MS/MS analysis; assay type: ADME, organism-based; details: in vivo
[14] = Half life in C57BL/6 mouse at 28.5 mg/kg, iv administered as single dose measured up to 8 hrs by LC-MS/MS analysis; assay type: ADME, organism-based; details: in vivo
Mus musculus [15] = test: Dose normalized AUC (0 to infinity) in C57BL/6 mouse at 5.5 mg/kg, iv administered as single dose measured up to 24 hrs by LC-MS/MS analysis; assay type: ADME, organism-based; details: in vivo
[16] = Toxicity in mouse; assay type: organism-based; details: in vivo
[17] = Oral bioavailability in C57BL/6 mouse at 30 mg/kg administered as single dose via gavage measured up to 24 hrs by LC-MS/MS analysis; assay type: ADME, organism-based; details: in vivo
Mus musculus [18] = test: Dose normalized AUC (0 to 24 hrs) in C57BL/6 mouse at 30 mg/kg administered as single dose via oral gavage by LC-MS/MS analysis; assay type: ADME, organism-based; details: in vivo
[19] = target: Leucine--tRNA ligase, cytoplasmic (Homo sapiens, UniProt Q9P2J5); test: Inhibition of human N-terminal 6His-tagged cytoplasmic LeuRS expressed in Escherichia coli BL21(DE3) assessed as […] after 20 mins by liquid scintillation counting analysis
[20] = AUC (0 to infinity) in C57BL/6 mouse at 5.5 mg/kg, iv administered as single dose measured up to 24 hrs by LC-MS/MS analysis; assay type: ADME, organism-based; set-up: dose 5.5 mg/kg, time infinity, route intravenous; details: in vivo
[21] = Toxicity in mouse administered qd; details: in vivo
[22] = Half life in C57BL/6 mouse at 5.5 mg/kg, iv administered as single dose measured up to 24 hrs by LC-MS/MS analysis; assay type: ADME, organism-based; details: in vivo
[23] = Clearance in C57BL/6 mouse at 5.5 mg/kg, iv administered as single dose measured up to 24 hrs by LC-MS/MS analysis; assay type: ADME, organism-based; details: in vivo
[24] = tested on: Mycobacterium tuberculosis; test: Antimicrobial activity against Mycobacterium tuberculosis H37Rv infected in C57BL/6J mouse assessed as bacterial load in lungs at 0.3 mg/kg qd administered for 8 consecutive weeks starting from 6 weeks post infection measured 24 hrs post last dose (reference value: 6.4 +/- 0.3 log10CFU); assay type: functional
In short: (§1)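 C57BL/6J mice infected intratracheally with ~10² CFU M. tuberculosis H37Rv. Dosed QD, 7 days/week, for 8 weeks starting 6 weeks post-infection; killed ≥24 h after last dose. Lung homogenates plated on 7H11/10% OADC for 21 days at 37 °C. n = 3 per dose group, 7 for controls; mean (SD); ANOVA with Dunnett's test versus 14-week untreated.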

[25] = Tmax in C57BL/6 mouse at 30 mg/kg administered as single dose via oral gavage measured up to 24 hrs by LC-MS/MS analysis; assay type: ADME, organism-based; details: in vivo
In short: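 C57BL/6 female mice (18−20 g) got one oral gavage dose of 30 mg/kg in 1% methylcellulose. Peripheral whole blood was sampled from 15 min to 24 h postdose, n = 3 mice per time point, and drug concentrations were measured in blood.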

[26] = Volume of distribution at steady state in C57BL/6 mouse at 5.5 mg/kg, iv administered as single dose measured up to 24 hrs by LC-MS/MS analysis; assay type: ADME, organism-based; details: in vivo, read-out: Vdss
In short: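 C57BL/6 female mice (18−20 g) got one intravenous dose in saline. Whole blood (15 μL) was taken by lateral tail-vein puncture from each of 3 mice at 5, 15 and 30 min and at 1, 2, 4, 8 and 24 h postdose, and drug concentrations were measured in peripheral blood.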

[27] = tested on: Mycobacterium tuberculosis; test: Antimicrobial activity against Mycobacterium tuberculosis H37Rv infected in C57BL/6J mouse assessed as bacterial load in lungs at 1 mg/kg qd administered for 8 consecutive weeks starting from 6 weeks post infection measured 24 hrs post last dose (reference value: 6.4 +/- 0.3 log10CFU); assay type: functional; in short: as §1
[28] = tested on: Mycobacterium tuberculosis; test: Antimicrobial activity against Mycobacterium tuberculosis H37Rv infected in C57BL/6J mouse assessed as bacterial load in lungs at 30 mg/kg qd administered for 8 consecutive weeks starting from 6 weeks post infection measured 24 hrs post last dose (reference value: 6.4 +/- 0.3 log10CFU); assay type: functional; in short: as §1
[29] = tested on: Mycobacterium tuberculosis; test: Antimicrobial activity against Mycobacterium tuberculosis H37Rv infected in C57BL/6J mouse assessed as bacterial load in lungs at 0.1 mg/kg qd administered for 8 consecutive weeks starting from 6 weeks post infection measured 24 hrs post last dose (reference value: 6.4 +/- 0.3 log10CFU); assay type: functional; in short: as §1
[30] = Cmax in C57BL/6 mouse at 30 mg/kg administered as single dose via oral gavage measured up to 24 hrs by LC-MS/MS analysis; assay type: ADME, organism-based; set-up: dose 30 mg/kg, route oral; details: in vivo
[31] = tested on: Mycobacterium tuberculosis; test: Antimicrobial activity against Mycobacterium tuberculosis H37Rv infected in C57BL/6J mouse assessed as bacterial load in lungs at 3 mg/kg qd administered for 8 consecutive weeks starting from 6 weeks post infection measured 24 hrs post last dose (reference value: 6.4 +/- 0.3 log10CFU); assay type: functional; in short: as §1
[32] = tested on: Mycobacterium tuberculosis; test: Antimicrobial activity against Mycobacterium tuberculosis H37Rv infected in C57BL/6J mouse assessed as bacterial load in lungs at 10 mg/kg qd administered for 8 consecutive weeks starting from 6 weeks post infection measured 24 hrs post last dose (reference value: 6.4 +/- 0.3 log10CFU); assay type: functional; in short: as §1

Chain of Leucine--tRNA ligase, cytoplasmic (Q9P2J5 whole entry): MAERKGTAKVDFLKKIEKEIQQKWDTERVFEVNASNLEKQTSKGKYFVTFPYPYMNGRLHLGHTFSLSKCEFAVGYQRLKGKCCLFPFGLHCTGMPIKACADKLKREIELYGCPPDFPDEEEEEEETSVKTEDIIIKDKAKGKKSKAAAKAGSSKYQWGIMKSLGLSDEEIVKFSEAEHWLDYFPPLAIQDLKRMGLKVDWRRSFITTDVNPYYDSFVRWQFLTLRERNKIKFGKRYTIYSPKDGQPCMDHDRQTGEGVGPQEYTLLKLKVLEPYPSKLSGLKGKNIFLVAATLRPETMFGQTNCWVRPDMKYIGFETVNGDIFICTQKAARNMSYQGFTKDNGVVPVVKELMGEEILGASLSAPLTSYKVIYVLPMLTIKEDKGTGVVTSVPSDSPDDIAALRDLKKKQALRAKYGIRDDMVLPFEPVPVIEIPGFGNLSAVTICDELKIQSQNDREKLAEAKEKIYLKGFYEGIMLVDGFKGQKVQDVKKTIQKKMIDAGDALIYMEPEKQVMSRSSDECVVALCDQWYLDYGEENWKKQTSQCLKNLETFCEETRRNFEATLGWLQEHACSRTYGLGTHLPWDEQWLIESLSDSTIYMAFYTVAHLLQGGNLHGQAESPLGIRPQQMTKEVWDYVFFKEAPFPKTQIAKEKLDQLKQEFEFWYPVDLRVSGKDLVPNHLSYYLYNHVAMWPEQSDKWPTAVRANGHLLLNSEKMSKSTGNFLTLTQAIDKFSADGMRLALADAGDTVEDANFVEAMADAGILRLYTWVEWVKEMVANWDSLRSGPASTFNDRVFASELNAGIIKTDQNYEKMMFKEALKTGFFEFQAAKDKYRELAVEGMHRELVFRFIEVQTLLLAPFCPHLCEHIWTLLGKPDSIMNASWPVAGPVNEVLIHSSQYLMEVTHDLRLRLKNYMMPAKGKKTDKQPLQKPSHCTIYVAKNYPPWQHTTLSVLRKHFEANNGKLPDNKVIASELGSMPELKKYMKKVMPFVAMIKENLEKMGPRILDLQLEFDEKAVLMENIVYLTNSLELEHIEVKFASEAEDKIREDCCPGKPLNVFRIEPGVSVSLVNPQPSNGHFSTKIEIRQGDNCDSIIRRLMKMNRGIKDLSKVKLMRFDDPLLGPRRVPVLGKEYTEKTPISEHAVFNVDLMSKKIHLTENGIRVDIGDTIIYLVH

In the case of CCOc1ccc(Br)c2c1B(O)O[C@@H]2CN, the AUC(0-inf) [1] is reported as 43400 ng·h/mL, the AUC/dose (Mus musculus [2]) is reported as 1.45 µg·h/mL/mg/kg and the Activity (Mus musculus [3]) is reported as “Toxic”. For the same compound, the Activity (Mus musculus [4]) was “Toxic”, the Tmax [5] was 2 h and the AUC/dose (Mus musculus [6]) was 2.98 µg·h/mL. It also gave a clearance [7] of 6.6 mL/min/kg, a bioavailability [8] of 100% and an AUC(0-t) at 24 h [9] of 57600 ng·h/mL. For the same compound, the Tmax [10] was 0.5 h, the Cmax [11] was 11100 ng/mL and the AUC/dose (Mus musculus [12]) was 1.92 µg·h/mL. The bioavailability [13] was 100% and the half-life [14] was 3.1 h.
In the case of Cl.NC[C@H]1OB(O)c2c(OCCO)ccc(Cl)c21, the AUC/dose (Mus musculus [15]) is reported as 2.03 µg·h/mL/mg/kg, the MTD [16] is reported as 300 mg/kg and the bioavailability [17] is reported as 100%. For the same compound, the AUC/dose (Mus musculus [18]) was 2.94 µg·h/mL, the IC50 [19] was 132 µM and the AUC(0-inf) [20] was 11100 ng·h/mL. It also gave an MTD [21] of 100 mg/kg, a half-life [22] of 3.6 h and a clearance [23] of 8.5 mL/min/kg. The Activity [24] was 6 log10CFU, the Tmax [25] was 0.9 h and the Vd [26] was 2.3 L/kg. It also gave an Activity [27] of 4.7 log10CFU, an Activity [28] of 4.4 log10CFU and an Activity [29] of 6.4 log10CFU. For the same compound, the Cmax [30] was 17800 ng/mL, the Activity [31] was 4.6 log10CFU and the Activity [32] was 4.3 log10CFU.
